Assay results published in paper PMC6175428 (Journal of Clinical Pharmacology, 2018).
Read-outs that look alike come from different tables or passages of the source. Values belong to the molecule of their own block, whether it stands above or below them.

Legend:
[1] = format: in vivo, human; conditions: for CL/F (total apparent clearance): SNAC after 10th dose, geometric mean (CV)
How it was run: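 Adults with hepatic function graded by Child-Pugh took one oral tablet daily for 10 days: 5 mg for 5 days, then 10 mg for 5 days. Each tablet held 300 mg SNAC and was taken with 120 mL water after a ≥6 h fast. Plasma was sampled within 24 h after dosing on days 1 and 10 into K3-EDTA and stored at −20°C. LC-MS/MS used in-line solid-phase preparation and internal-standard peak area ratios, with an LLOQ of 5.00 ng/mL.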

plasma protein = test: Plasma protein binding of SNAC; format: in vitro ADME, human
How it was run: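 Plasma protein binding measured ex vivo by rapid equilibrium dialysis on blood drawn 30 minutes after the day-10 dose. Subjects with normal hepatic function or mild, moderate or severe hepatic impairment received the oral semaglutide/SNAC co-formulation for 10 consecutive days. Food and liquid were withheld for 30 minutes post-dose. The read-out is the fraction of unbound SNAC per subject, summarised as a median per group.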

[2] = Urine bioanalysis / renal clearance of semaglutide and SNAC; format: in vivo, human; conditions: for CLR (renal clearance): SNAC after 10th dose, geometric mean (CV)
How it was run: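 Urine was collected before dosing on day 1 and in fractions after the day-10 dose (0–4, 4–8, 16–24 and 24–36 h) and stored at −20°C. 1% Triton X-100 was added at 1 part per 9 parts urine. Semaglutide and SNAC were measured by the plasma LC-MS/MS assays, with ranges corrected by a factor of 1.111. Renal clearance was reported as the geometric mean (CV) per hepatic function group.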

[3] = subcutaneous once-daily liraglutide; cited from earlier work
[4] = mild hepatic impairment (n = 12)
[5] = moderate hepatic impairment (n = 12)
[6] = normal hepatic function (n = 24)
[7] = severe hepatic impairment (n = 8)

CL/F (total apparent clearance) [1, 4]: 195.6 (24.2) L/h
CL/F (total apparent clearance) [1, 5]: 105.1 (63.1) L/h
CL/F (total apparent clearance) [1, 6]: 275.8 (27.9) L/h
CL/F (total apparent clearance) [1, 7]: 78.5 (36.4) L/h
Median tmax of SNAC ([1]; across the 4 hepatic function groups): approximately 0.5 hours
Accumulation of SNAC ([1]; day 1 vs day 10 exposure, any hepatic function group): No accumulation
Median fraction of unbound SNAC (plasma protein; across the hepatic function groups, samples 30 minutes after dosing on day 10): less than 1%
Plasma protein binding of SNAC (plasma protein; all subjects across hepatic function groups): more than 99%
CLR (renal clearance) [2, 4]: 0.075 (125.3) L/h
CLR (renal clearance) [2, 5]: 0.054 (73.98) L/h
CLR (renal clearance) [2, 6]: 0.076 (109.0) L/h
CLR (renal clearance) [2, 7]: 0.111 (88.52) L/h
Molecule: O=C([O-])CCCCCCCNC(=O)c1ccccc1O.[Na+] [SNAC, sodium N‐(8‐[2‐hydroxybenzoyl]amino) caprylate]
Estimated mean CLR of SNAC, range across groups ([2]; range of estimated means with 95%CI across hepatic function groups): 0.052 [95%CI, 0.036–0.076]–0.096 [95%CI, 0.059–0.157] L/h

Semaglutide in urine samples ([2]; subjects with normal hepatic function and all hepatic impairment groups): not detected
Molecule: CC[C@H](C)[C@H](NC(=O)[C@H](Cc1ccccc1)NC(=O)[C@H](CCC(=O)O)NC(=O)[C@H](CCCCNC(=O)COCCOCCNC(=O)COCCOCCNC(=O)CC[C@H](NC(=O)CCCCCCCCCCCCCCCCC(=O)O)C(=O)O)NC(=O)[C@H](C)NC(=O)[C@H](C)NC(=O)[C@H](CCC(N)=O)NC(=O)CNC(=O)[C@H](CCC(=O)O)NC(=O)[C@H](CC(C)C)NC(=O)[C@H](Cc1ccc(O)cc1)NC(=O)[C@H](CO)NC(=O)[C@H](CO)NC(=O)[C@@H](NC(=O)[C@H](CC(=O)O)NC(=O)[C@H](CO)NC(=O)[C@@H](NC(=O)[C@H](Cc1ccccc1)NC(=O)[C@@H](NC(=O)CNC(=O)[C@H](CCC(=O)O)NC(=O)C(C)(C)NC(=O)[C@@H](N)Cc1cnc[nH]1)[C@@H](C)O)[C@@H](C)O)C(C)C)C(=O)N[C@@H](C)C(=O)N[C@@H](Cc1c[nH]c2ccccc12)C(=O)N[C@@H](CC(C)C)C(=O)N[C@H](C(=O)N[C@@H](CCCNC(=N)N)C(=O)NCC(=O)N[C@@H](CCCNC(=N)N)C(=O)NCC(=O)O)C(C)C [Semaglutide, reference compound]

Molecule: liraglutide
Drug exposure with impaired liver function [3]: not increased
